The source of these data is ChEMBL document CHEMBL1153787, “Unsaturated dideoxy fluoro-ketopyranosyl nucleosides as new cytostatic agents: a convenient synthesis of 2,6-dideoxy-3-fluoro-4-keto-beta-D-glucopyranosyl analogues of uracil, 5-fluorouracil, thymine, N4-benzoyl cytosine and N6-benzoyl adenine” (Eur J Med Chem, 2009).

Broadly, the IC50 is the concentration that gives 50% inhibition. As a reminder, the CC50 is the concentration at which the toxic effect on the cells reaches its halfway point.

For data set [1], the system named is CCRF-CEM. The experiment in a line: Cytotoxicity against human CEM cells. The class given is functional, cell-based. The essentials: (§1)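 Proliferation of suspension tumour cells (murine L1210 and FM3A, human Molt4/C8 and CEM) was measured. IC50 is the compound concentration that inhibits cell proliferation by 50%.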
Data set [2] can be described thus: Cytotoxicity against african green monkey Vero cells assessed as induction of microscopically visible alteration in cell morphology. The class given is cell-based. The note with it: chlorocebus sabaeus, read-out: MIC. In short, it runs like this: (§2)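 HEL, Vero and HeLa cell cultures were examined under the microscope for changes in cell morphology. MIC is the compound concentration that causes a microscopically visible alteration of cell morphology.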

In data set [3] the test system is FM3A. As to the kind of experiment: Cytotoxicity against mouse FM3A cells. The class given is functional, cell-based. In short, it runs like this: as §1
For data set [4], the system named is L1210. As to the kind of experiment: Cytotoxicity against mouse L1210 cells. The class given is functional, cell-based. In short, it runs like this: as §1
Data set [5] in a line: Cytotoxicity against MDCK cells assessed as reduction of cell viability by MTS dye staining. Particulars: dog. It counts as cell-based, Canis lupus familiaris. In short, it runs like this:
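MDCK cell viability read by colorimetric formazan-based MTS dye staining. CC50 is the compound concentration that reduces cell viability by 50%.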
Background: Tetrazolium assays rely on reduction of a dye to a coloured formazan, in cell work by metabolically active cells.

Data set [6] concerns HeLa. The experiment in a line: Cytotoxicity against human HeLa cells assessed as induction of microscopically visible alteration in cell morphology. It counts as functional. The note with it: read-out: MIC. The essentials: as §2
A short description of data set [7]: Cytotoxicity against human HEL cells assessed as induction of microscopically visible alteration in cell morphology. It counts as cell-based. The note with it: read-out: MIC. In short, it runs like this:
as §2

A short description of data set [8]: Cytotoxicity against human Molt4/C8 cells. The class given is functional, cell-based. The note with it: MOLT-4. The essentials:
as §1

In data set [9] the test system is CCRF-CEM. The experiment in a line: Cytotoxicity against human CEM cells assessed as inhibition of [3H]dThd incorporation into macromolecules. The class given is functional. In short, it runs like this:
(§3)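 L1210 and CEM cells were given radiolabelled [3H]dThd (DNA), [3H]Urd (RNA) or [3H]Leu (protein). Label incorporated into methanol-insoluble material was measured. IC50 is the concentration that inhibits precursor incorporation by 50%.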

Data set [10] has as its system CCRF-CEM. As to the kind of experiment: Cytotoxicity against human CEM cells assessed as inhibition of [3H]Leu incorporation into macromolecules. It counts as functional. In short, it runs like this:
as §3

In data set [11] the test system is L1210. The experiment in a line: Cytotoxicity against mouse L1210 cells assessed as inhibition of [3H]Leu incorporation into macromolecules. It counts as functional. In short, it runs like this:
as §3

The subject of data set [12] is CCRF-CEM. As to the kind of experiment: Cytotoxicity against human CEM cells assessed as inhibition of [3H]Urd incorporation into macromolecules. The class given is functional. The essentials: as §3
The subject of data set [13] is L1210. The experiment in a line: Cytotoxicity against mouse L1210 cells assessed as inhibition of [3H]dThd incorporation into macromolecules. It counts as functional. The essentials:
as §3

The test system of data set [14] is L1210. The experiment in a line: Cytotoxicity against mouse L1210 cells assessed as inhibition of [3H]Urd incorporation into macromolecules. The class given is functional. In short, it runs like this: as §3

As for `C[C@H]1O[C@@H](n2ccc(=O)[nH]c2=O)C=C(F)C1=O`, the IC50 in data set [1] was determined as 2.2 µM; in data set [3], 16 µM; in [4] it was 2.9 µM; in data set [8], 2.5 µM. The MCC in data set [2] and in data set [7] was 20 µM in each case. Besides, the CC50 in [5] was 0.6 µM. Also, the minimum cytotoxic concentration (MCC) in data set [6] came to 20 µM.
In the case of `C[C@H]1O[C@@H](n2ccc(NC(=O)c3ccccc3)nc2=O)C=C(F)C1=O`, the IC50 stood at 1.7 µM in data set [1]; 11 µM in data set [9]; 11.9 µM in data set [3]; 7.9 µM in [10]; 1.4 µM in data set [4]; 12 µM in [11]. In addition, the IC50 in data set [12] was found to be 12 µM; in data set [13], 12 µM; in [14], 10 µM; in data set [8] it was 1.6 µM. Further, the MCC in data set [2] and in data set [7] was 20 µM throughout. Besides, the CC50 in [5] is 8.2 µM. The minimum cytotoxic concentration (MCC) in data set [6] came to 20 µM.
`C[C@H]1O[C@@H](n2cc(F)c(=O)[nH]c2=O)C=C(F)C1=O`: the IC50 was found to be 3.7 µM in data set [1], 0.49 µM in [3], 0.82 µM in [4] and 3.3 µM in [8]. Further, the MCC in [2] and in data set [7] was 20 µM in each case. Also, the CC50 in data set [5] was determined as 0.6 µM. The minimum cytotoxic concentration (MCC) in [6] was determined as 20 µM.
`C[C@H]1O[C@@H](n2cnc3c(NC(=O)c4ccccc4)ncnc32)C=C(F)C1=O`: the IC50 in [1] stood at 4.3 µM; in data set [3], 6 µM; in data set [4] it was 2.4 µM; in [8], 5 µM. The MCC in data set [2] and in data set [7] was 20 µM each time. Besides, the CC50 in data set [5] came to 12 µM. Moreover, the minimum cytotoxic concentration (MCC) in [6] is 20 µM.
With `Cc1cn([C@H]2C=C(F)C(=O)[C@@H](C)O2)c(=O)[nH]c1=O`, the IC50 worked out at 2.6 µM in data set [1], 10 µM in data set [3], 2.8 µM in data set [4] and 2.5 µM in data set [8]. Also, the MCC in data set [2] and in data set [7] was 20 µM in each case. Also, in data set [5], the CC50 is 0.7 µM. Also, the minimum cytotoxic concentration (MCC) in data set [6] was found to be 20 µM.
